# Test results from ChEMBL document CHEMBL1250499, “Chiral 6-hydroxymethyl-1H,3H-pyrrolo[1,2-c]thiazoles: novel antitumor DNA monoalkylating agents” (Eur J Med Chem, 2010).
# Assays:
# Format in all cases: functional, cell-based
# A-375 [1] = experiment: Cytotoxicity against human A375 cells after 24 hrs by MTT assay; conditions: A-375, 24 h
# Outline: (§1)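 Cells grown in DMEM with 10% heat-inactivated FBS, 1% penicillin–streptomycin and 100 μM sodium pyruvate at 37 °C, 5% CO2. Seeded at 50 000 cells/mL, attached overnight, then exposed to successive DMSO dilutions of compound. Proliferation read by MTT colorimetric assay as % inhibition versus DMSO-only controls. IC50 from dose-response curves by exponential decay fit (r2 > 0.9). Duplicates, three independent sets.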
# MCF7 [2] = experiment: Cytotoxicity against human MCF7 cells after 72 hrs by MTT assay; conditions: MCF7, 72 h; outline: as §1
# MCF7 [3] = experiment: Cytotoxicity against human MCF7 cells after 48 hrs by MTT assay; conditions: MCF7, 48 h; outline: as §1
# A-375 [4] = experiment: Cytotoxicity against human A375 cells after 96 hrs by MTT assay; conditions: A-375, 96 h; outline: as §1
# WiDr [5] = experiment: Cytotoxicity against human WiDr cells after 96 hrs by MTT assay; outline: as §1
# MCF7 [6] = experiment: Cytotoxicity against human MCF7 cells after 96 hrs by MTT assay; conditions: MCF7, 96 h; outline: as §1
# WiDr [7] = experiment: Cytotoxicity against human WiDr cells after 72 hrs by MTT assay; outline: as §1
# A-375 [8] = experiment: Cytotoxicity against human A375 cells after 72 hrs by MTT assay; conditions: A-375, 72 h; outline: as §1
# A-375 [9] = experiment: Cytotoxicity against human A375 cells after 48 hrs by MTT assay; conditions: A-375, 48 h; outline: as §1
# MCF7 [10] = experiment: Cytotoxicity against human MCF7 cells after 24 hrs by MTT assay; conditions: MCF7, 24 h; outline: as §1
# WiDr [11] = experiment: Cytotoxicity against human WiDr cells after 24 hrs by MTT assay; outline: as §1
# WiDr [12] = experiment: Cytotoxicity against human WiDr cells after 48 hrs by MTT assay; outline: as §1
Structure (SMILES),IC50 (A-375 [1]) [µM],IC50 (MCF7 [2]) [µM],IC50 (MCF7 [3]) [µM],IC50 (A-375 [4]) [µM],IC50 (WiDr [5]) [µM],IC50 (MCF7 [6]) [µM],IC50 (WiDr [7]) [µM],IC50 (A-375 [8]) [µM],IC50 (A-375 [9]) [µM],IC50 (MCF7 [10]) [µM],IC50 (WiDr [11]) [µM],IC50 (WiDr [12]) [µM]
COC(=O)c1cc2n(c1C)[C@@H](c1ccccc1)SC2,73.5,48.8,55.5,40,40.9,30.6,44.6,56.2,65.1,128,54.2,57.1
Cc1c(CO)cc2n1[C@@H](c1ccccc1)SC2,103,2.4,4.3,36.8,11,1.9,15.4,62.9,69.8,26.4,55.5,17.1
Cc1cc(CO)c2n1[C@@H](c1ccccc1)SC2,128,29.9,63.9,45.3,65.1,19.9,63.5,62.1,106,110,144,95.3
Cc1c(CO)c(CO)c2n1[C@@H](c1ccccc1)SC2,97.3,1,1.9,16.9,3.2,0.6,7.1,27.2,36.1,12.2,60,9.1
Cc1c(COC(=O)NCc2ccccc2)cc2n1[C@@H](c1ccccc1)SC2,37.4,2.2,4.4,27.6,14.8,1.9,8.7,42.1,32.4,8.8,30.9,8.7
